Test results as given in ChEMBL document CHEMBL1131206, “Synthesis, anticonvulsant activity, and structure-activity relationships of sodium channel blocking 3-aminopyrroles” (J Med Chem, 1998).

Key:
[1] = Partition coefficient (logP); type: physicochemical; conditions: octanol/water
[2] = tested on: Mus musculus; experiment: Anticonvulsant activity was measured by maximal electroshock seizure test in mice by ip administration; type: functional
How it was run: (§1)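 Male albino CF No. 1 mice (18–25 g) were dosed ip and tested by maximal electroshock at the previously determined time of peak effect. Groups of at least eight mice received various doses until at least two points fell between 0% and 100% protection. ED50 and its 95% confidence interval were calculated. Single-dose entries give protection percentage at the indicated dose.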

[3] = tested on: Rattus norvegicus; experiment: Minimal motor impairment activity by Rotarod test in rat following p.o. administration.; type: functional; conditions: po
How it was run: (§2)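 Minimal motor impairment in male Sprague–Dawley rats (100 g) after oral dosing was judged at the time of peak effect. The criterion was overt ataxia, abnormal gait and stance, and/or loss of placing response and muscle tone. Groups had at least eight rats across various doses, and the median impairing dose with its 95% confidence interval was calculated.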

[4] = tested on: Rattus norvegicus; experiment: Anticonvulsant activity was measured by maximal electroshock seizure test in rat by po administration; type: functional
How it was run: (§3)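 Maximal electroshock test in male albino Sprague–Dawley rats (100 g) after oral dosing, run at the previously determined time of peak effect. At least eight rats per group received various doses until at least two points lay between 0% and 100% protection. ED50 with 95% confidence interval was calculated. Single-dose entries report percent protection at that dose.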

[5] = tested on: Mus musculus; experiment: Minimal motor impairment activity by Rotarod test in mice following i.p. administration.; type: functional; conditions: ip
How it was run: (§4)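 Rotorod neurotoxicity test in male albino CF No. 1 mice dosed ip, run at the time of peak effect. Impairment was defined as failure to keep equilibrium for 60 s in each of three trials on the rotating rod. With groups of at least eight mice across various doses, the median motor-impairing dose and its 95% confidence interval were calculated.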

[6] = tested on: Mus musculus; experiment: Anticonvulsant activity was measured by maximal electroshock seizure test in mice by ip administration at 30 mg/kg; type: functional; conditions: route intraperitoneal; how it was run: as §1
[7] = tested on: Rattus norvegicus; experiment: Anticonvulsant activity was measured by maximal electroshock seizure test in rat by po administration at 30 mg/kg; type: functional; how it was run: as §3
[8] = tested on: Rattus norvegicus; experiment: Anticonvulsant activity in corneal kindled rats was determined when 50 mg/kg was administered intraperitoneally; type: functional; conditions: route intraperitoneal
How it was run: (§5)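 Male Sprague–Dawley rats (100 g) kindled by daily corneal stimulation at 8 mA/60 Hz for 4 s until 10 consecutive stage 5 seizures (rearing and falling with clonus). Drug was given ip in 0.5% methyl cellulose in water at 0.04 mL/10 g body weight. Read-out was seizure score; abolition of the generalized (stage 4–5) seizure was the endpoint.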

[9] = tested on: Rattus norvegicus; experiment: Anticonvulsant activity in corneal kindled rats was determined when 75 mg/kg was administered intraperitoneally; type: functional; conditions: route intraperitoneal; how it was run: as §5
[10] = tested on: Rattus norvegicus; experiment: Anticonvulsant activity in corneal kindled rats was determined when 100 mg/kg was administered intraperitoneally; type: functional; conditions: route intraperitoneal; how it was run: as §5
[11] = tested on: Rattus norvegicus; experiment: Anticonvulsant activity in corneal kindled rats was determined when 10 mg/kg was administered intraperitoneally; type: functional; conditions: route intraperitoneal; how it was run: as §5
[12] = tested on: Rattus norvegicus; experiment: Anticonvulsant activity in corneal kindled rats was determined when 150 mg/kg was administered intraperitoneally; type: functional; conditions: route intraperitoneal; how it was run: as §5
[13] = tested on: Rattus norvegicus; experiment: Anticonvulsant activity in corneal kindled rats was determined when 25 mg/kg was administered intraperitoneally; type: functional; conditions: route intraperitoneal; how it was run: as §5
[14] = tested on: Mus musculus; experiment: Anticonvulsant activity was measured by maximal electroshock seizure test in mice by ip administration at 100 mg/kg dose; type: functional; conditions: route intraperitoneal; how it was run: as §1
[15] = tested on: Rattus norvegicus; experiment: Anticonvulsant activity was measured by maximal electroshock seizure test in rat by po administration at 50 mg/kg dose; type: functional; how it was run: as §3
[16] = tested on: Mus musculus; experiment: Minimal motor impairment activity of the compound was measured by Rotarod test in mice by ip administration; No effective response; type: functional, organism-based; how it was run: as §4
[17] = tested on: Rattus norvegicus; experiment: Minimal motor impairment activity of the compound was measured by […] in rat by po administration; No effective response; type: functional, organism-based; how it was run: as §2
[18] = tested on: Rattus norvegicus; experiment: Anticonvulsant activity was measured by maximal electroshock seizure test in rat by po administration; No effective response; type: functional, organism-based; how it was run: as §3
[19] = tested on: Mus musculus; experiment: Anticonvulsant activity was measured by maximal electroshock seizure test in mice by ip administration; No effective response; type: functional, organism-based; how it was run: as §1
[20] = tested on: Mus musculus; experiment: Minimal motor impairment activity was measured by Rotarod test in mice by ip administration; type: functional; how it was run: as §4
[21] = tested on: Mus musculus; experiment: Anticonvulsant activity was measured by maximal electroshock seizure test in mice by ip administration at 100 mg/kg; type: functional; conditions: route intraperitoneal; how it was run: as §1
[22] = tested on: Rattus norvegicus; experiment: Minimal motor impairment activity was measured by Rotarod test in rat by po administration; type: functional; how it was run: as §2
[23] = tested on: Rattus norvegicus; experiment: Anticonvulsant activity was measured by maximal electroshock seizure test in rat by po administration at 50 mg/kg; type: functional; how it was run: as §3
[24] = tested on: Rattus norvegicus; experiment: Anticonvulsant activity was measured by maximal electroshock seizure test in rat by po administration at 25 mg/kg; type: functional; how it was run: as §3
[25] = tested on: Rattus norvegicus; experiment: Anticonvulsant activity in corneal kindled rats was determined when 40 mg/kg was administered orally; type: functional; conditions: route oral
How it was run: (§6)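 Male Sprague–Dawley rats were kindled by daily corneal stimulation (8 mA, 60 Hz, 4 s) until they reached 10 consecutive stage 5 seizures (rearing and falling with clonus). The drug was then given orally, and seizure score was recorded as mean ± variation. Abolition of the generalized stage 4–5 seizure served as the endpoint.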

[26] = tested on: Rattus norvegicus; experiment: Anticonvulsant activity in corneal kindled rats was determined when 80 mg/kg was administered orally; type: functional; conditions: route oral; how it was run: as §6
[27] = tested on: Rattus norvegicus; experiment: Anticonvulsant activity in corneal kindled rats was determined when 10 mg/kg was administered orally; type: functional; conditions: route oral; how it was run: as §6
[28] = tested on: Rattus norvegicus; experiment: Anticonvulsant activity in corneal kindled rats was determined when 20 mg/kg was administered orally; type: functional; conditions: route oral; how it was run: as §6

SMILES	logP [1]	ED50 [2] [mg/kg]	ED50 [3] [mg/kg]	ED50 [4] [mg/kg]	ED50 [5] [mg/kg]	also measured
COC(=O)c1[nH]cc(-c2ccc(Cl)cc2)c1N1CCN(c2ccccc2)CC1	4.4	175	> 500	12.5	> 500	–
CCOC(=O)c1[nH]cc(-c2ccc(Cl)cc2)c1N1CCN(C)CC1	–	–	< 25	–	< 25	Protection [6]: 100%; Protection [7]: 100%
Cn1cc(-c2ccc(Cl)cc2)c(N2CCOCC2)c1	4.2	–	–	–	–	–
O=C1NC(=O)C(c2ccccc2)(c2ccccc2)N1 [PHENYTOIN]	–	6.5	> 500	–	42.8	Seizure score [8]: 4.4; Seizure score [9]: 3.7; Seizure score [10]: 3; Seizure score [11]: 5; Seizure score [12]: 3; Seizure score [13]: 4.7
CCN1C(=O)c2c(N3CCOCC3)c(-c3ccc(Cl)cc3)cn2C1=O	–	–	–	–	–	ED50 [16]: No effective response; ED50 [17]: No effective response; ED50 [18]: No effective response; ED50 [19]: No effective response
COC(=O)c1[nH]cc(-c2cccc(Br)c2)c1N1CCOCC1	–	–	–	–	–	ED50 [20]: > 300 mg/kg; Protection [21]: 100%; ED50 [22]: > 50 mg/kg; Protection [23]: 75%
COC(=O)c1c(N2CCOCC2)c(-c2ccc(Cl)cc2)cn1C(=O)c1ccccc1	5.5	43.7	> 500	14	175	–
Cn1cc(-c2ccc(Cl)cc2)c(N2CCOCC2)c1C(=O)O	2.3	–	–	–	–	–
CC(=O)c1[nH]cc(-c2ccc(Cl)cc2)c1N1CCOCC1	–	72.6	> 100	10.6	335	–
Clc1ccc(-c2c[nH]cc2N2CCOCC2)cc1	3.2	62.1	> 200	17.7	115	–
NC(=O)N1c2ccccc2C=Cc2ccccc21 [CARBAMAZEPINE]	–	9.9	361	11.9	47.8	Seizure score [25]: 3.8; Seizure score [26]: 2; Seizure score [27]: 4.8; Seizure score [28]: 4.5

Continued, in another order:

logP [1]	SMILES	ED50 [2] [mg/kg]	ED50 [3] [mg/kg]	ED50 [4] [mg/kg]	ED50 [5] [mg/kg]	also measured
3.7	C=CCNC(=O)c1[nH]cc(-c2ccc(Cl)cc2)c1N1CCOCC1	–	–	–	–	–
3.5	N#Cc1[nH]cc(-c2ccc(Cl)cc2)c1N1CCOCC1	–	> 50	–	> 300	Protection [14]: 30%; Protection [15]: 100%
2.4	NC(=O)c1[nH]cc(-c2ccc(Cl)cc2)c1N1CCOCC1	65	> 50	–	> 500	–
1.8	O=C(O)c1[nH]cc(-c2ccc(Cl)cc2)c1N1CCOCC1	–	> 25	–	> 300	Protection [24]: 75%
3.1	CN(C)C(=O)c1[nH]cc(-c2ccc(Cl)cc2)c1N1CCOCC1	–	–	–	–	–
